Reference: ChEMBL document CHEMBL1137333, “Synthesis, radiosynthesis, and biological evaluation of carbon-11 labeled 2beta-carbomethoxy-3beta-(3'-((Z)-2-haloethenyl)phenyl)nortropanes: candidate radioligands for in vivo imaging of the serotonin transporter with positron emission tomography” (J Med Chem, 2006)

What was measured:
Cynomolgus monkey [1] = experiment: Uptake in anesthetized cynomolgus monkey cerebellum after 2.5 mins; assay type: ADME, organism-based, Macaca mulatta; conditions: rhesus monkey, in vivo
Outline: (§1)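 Baseline microPET (Concorde P4) regional brain time-activity curves in anesthetized cynomolgus monkey following injection of the [11C]-labelled tracer, with radioactivity followed over the scan.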

Cynomolgus monkey [2] = experiment: Uptake in anesthetized cynomolgus monkey medulla after 35.0 mins; assay type: ADME, organism-based, Medulla of organ; conditions: in vivo
Outline: (§2)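 Baseline microPET scan (P4 scanner) of anesthetized cynomolgus monkeys after injection of the carbon-11 labelled nortropane tracer. Two baseline studies were run per tracer. Radioactivity was followed over time in regional brain time-activity curves.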

Cynomolgus monkey [3] = experiment: Uptake in anesthetized cynomolgus monkey midbrain after 6.5 mins; assay type: ADME, organism-based; conditions: in vivo; outline: as §2
Cynomolgus monkey [4] = experiment: Uptake in anesthetized cynomolgus monkey caudate after 27.5 mins; assay type: ADME, organism-based, Caudate nucleus; conditions: in vivo; outline: as §1
Cynomolgus monkey [5] = experiment: Uptake in anesthetized cynomolgus monkey thalamus after 115.0 mins; assay type: ADME, organism-based; conditions: in vivo
Outline: (§3)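 Baseline microPET (Concorde P4) scan in anesthetized cynomolgus monkeys after injection of the carbon-11 labeled tracer, with no chase drug. Regional brain time-activity curves were followed over the scan. Tracer radiochemical purity and specific activity were determined by analytical HPLC at the time of injection.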

Cynomolgus monkey [6] = experiment: Uptake in anesthetized cynomolgus monkey cerebellum after 115.0 mins; assay type: ADME, organism-based; conditions: in vivo; outline: as §1
Cynomolgus monkey [7] = experiment: Uptake in anesthetized cynomolgus monkey medulla after 15.5 mins; assay type: ADME, organism-based, Medulla of organ; conditions: in vivo; outline: as §2
Cynomolgus monkey [8] = experiment: Uptake in anesthetized cynomolgus monkey putamen after 85.0 mins; assay type: ADME, organism-based; conditions: in vivo; outline: as §3
Cynomolgus monkey [9] = experiment: Ratio of uptake in caudate to cerebellum of anesthetized cynomolgus monkey after 65 mins; assay type: ADME, organism-based; conditions: in vivo
Outline: (§4)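 Baseline microPET (Concorde P4) in anesthetized cynomolgus monkey after injection of the [11C]-labelled tracer. Regional time-activity curves were taken, and each region's uptake was divided by cerebellum uptake (low-SERT reference) at 65, 85 and 105 min postinjection.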

Cynomolgus monkey [10] = experiment: Uptake in anesthetized cynomolgus monkey cerebellum after 0.5 mins; assay type: ADME, organism-based; conditions: in vivo; outline: as §1
Cynomolgus monkey [11] = experiment: Uptake in anesthetized cynomolgus monkey thalamus after 3.5 mins; assay type: ADME, organism-based; conditions: in vivo; outline: as §3
Cynomolgus monkey [12] = experiment: Ratio of uptake in occipital to cerebellum of anesthetized cynomolgus monkey after 105 mins; assay type: ADME, organism-based; conditions: in vivo, 1.75 h; outline: as §4
Cynomolgus monkey [13] = experiment: Uptake in anesthetized cynomolgus monkey pons after 45.0 mins; assay type: ADME, organism-based; conditions: in vivo, 0.75 h; outline: as §3
Cynomolgus monkey [14] = experiment: Ratio of uptake in medulla to cerebellum of anesthetized cynomolgus monkey after 85 mins; assay type: ADME, organism-based; conditions: in vivo; outline: as §4
Cynomolgus monkey [15] = experiment: Uptake in anesthetized cynomolgus monkey midbrain after 27.5 mins; assay type: ADME, organism-based; conditions: in vivo; outline: as §2
Cynomolgus monkey [16] = experiment: Uptake in anesthetized cynomolgus monkey frontal after 0.5 mins; assay type: ADME, organism-based, Frontal cortex; conditions: in vivo; outline: as §1
Cynomolgus monkey [17] = experiment: Uptake in anesthetized cynomolgus monkey thalamus after 9.5 mins; assay type: ADME, organism-based; conditions: in vivo; outline: as §3
Cynomolgus monkey [18] = experiment: Uptake in anesthetized cynomolgus monkey caudate after 75.0 mins; assay type: ADME, organism-based, Caudate nucleus; conditions: in vivo, 1.25 h; outline: as §1
Cynomolgus monkey [19] = experiment: Uptake in anesthetized cynomolgus monkey occipital after 15.5 mins; assay type: ADME, organism-based, Macaca mulatta, Occipital cortex; conditions: rhesus monkey, in vivo; outline: as §2
Cynomolgus monkey [20] = experiment: Uptake in anesthetized cynomolgus monkey thalamus after 55.0 mins; assay type: ADME, organism-based; conditions: in vivo; outline: as §3
Cynomolgus monkey [21] = experiment: Uptake in anesthetized cynomolgus monkey cerebellum after 95.0 mins; assay type: ADME, organism-based; conditions: in vivo; outline: as §1
Cynomolgus monkey [22] = experiment: Uptake in anesthetized cynomolgus monkey putamen after 3.5 mins; assay type: ADME, organism-based; conditions: in vivo; outline: as §3
Cynomolgus monkey [23] = experiment: Uptake in anesthetized cynomolgus monkey pons after 18.5 mins; assay type: ADME, organism-based; conditions: in vivo; outline: as §3
Cynomolgus monkey [24] = experiment: Uptake in anesthetized cynomolgus monkey midbrain after 45.0 mins; assay type: ADME, organism-based; conditions: in vivo, 0.75 h; outline: as §2
Cynomolgus monkey [25] = experiment: Uptake in anesthetized cynomolgus monkey occipital after 4.5 mins; assay type: ADME, organism-based, Occipital cortex; conditions: in vivo, 0.075 h; outline: as §2
Cynomolgus monkey [26] = experiment: Uptake in anesthetized cynomolgus monkey medulla after 2.5 mins; assay type: ADME, organism-based, Medulla of organ; conditions: in vivo; outline: as §2
Cynomolgus monkey [27] = experiment: Uptake in anesthetized cynomolgus monkey pons after 15.5 mins; assay type: ADME, organism-based; conditions: in vivo; outline: as §3
Cynomolgus monkey [28] = experiment: Uptake in anesthetized cynomolgus monkey cerebellum after 45.0 mins; assay type: ADME, organism-based; conditions: in vivo, 0.75 h; outline: as §1
Cynomolgus monkey [29] = experiment: Ratio of uptake in frontal to cerebellum of anesthetized cynomolgus monkey after 65 mins; assay type: ADME, organism-based; conditions: in vivo; outline: as §4
Cynomolgus monkey [30] = experiment: Ratio of uptake in caudate to cerebellum of anesthetized cynomolgus monkey after 105 mins; assay type: ADME, organism-based; conditions: in vivo, 1.75 h; outline: as §4
Cynomolgus monkey [31] = experiment: Ratio of uptake in midbrain to cerebellum of anesthetized cynomolgus monkey after 85 mins; assay type: ADME, organism-based; conditions: in vivo; outline: as §4
Cynomolgus monkey [32] = experiment: Uptake in anesthetized cynomolgus monkey thalamus after 45.0 mins; assay type: ADME, organism-based; conditions: in vivo, 0.75 h; outline: as §3
Cynomolgus monkey [33] = experiment: Ratio of uptake in putamen to cerebellum of anesthetized cynomolgus monkey after 85 mins; assay type: ADME, organism-based; conditions: in vivo; outline: as §4
Cynomolgus monkey [34] = experiment: Ratio of uptake in frontal to cerebellum of anesthetized cynomolgus monkey after 105 mins; assay type: ADME, organism-based; conditions: in vivo, 1.75 h; outline: as §4

With `[11CH3]OC(=O)[C@@H]1C2CCC(C[C@@H]1c1cccc(/C=C/I)c1)N2` (some centres undefined) the Drug uptake (Cynomolgus monkey [1]) was 1.2, the Drug uptake (Cynomolgus monkey [2]) was 7.36 and the Drug uptake (Cynomolgus monkey [3]) was 4.97. The Drug uptake (Cynomolgus monkey [4]) was 5.41, the Drug uptake (Cynomolgus monkey [5]) was 6.16 and the Drug uptake (Cynomolgus monkey [6]) was 3.05. It also gave a Drug uptake (Cynomolgus monkey [7]) of 6.72, a Drug uptake (Cynomolgus monkey [8]) of 6.58 and a Ratio (Cynomolgus monkey [9]) of 1.3. It also gave a Drug uptake (Cynomolgus monkey [10]) of 0.01, a Drug uptake (Cynomolgus monkey [11]) of 2.1 and a Ratio (Cynomolgus monkey [12]) of 1.1. The Drug uptake (Cynomolgus monkey [13]) was 6.02, the Ratio (Cynomolgus monkey [14]) was 1.8 and the Drug uptake (Cynomolgus monkey [15]) was 7.14. It also gave a Drug uptake (Cynomolgus monkey [16]) of 0.01, a Drug uptake (Cynomolgus monkey [17]) of 5.29 and a Drug uptake (Cynomolgus monkey [18]) of 5.71. For the same molecule, the Drug uptake (Cynomolgus monkey [19]) was 4.69, the Drug uptake (Cynomolgus monkey [20]) was 7.12 and the Drug uptake (Cynomolgus monkey [21]) was 3.46. For the same molecule, the Drug uptake (Cynomolgus monkey [22]) was 2.12, the Drug uptake (Cynomolgus monkey [23]) was 5.52 and the Drug uptake (Cynomolgus monkey [24]) was 7.66. For the same molecule, the Drug uptake (Cynomolgus monkey [25]) was 2.44, the Drug uptake (Cynomolgus monkey [26]) was 1.4 and the Drug uptake (Cynomolgus monkey [27]) was 5.23. For the same molecule, the Drug uptake (Cynomolgus monkey [28]) was 5.11, the Ratio (Cynomolgus monkey [29]) was 1 and the Ratio (Cynomolgus monkey [30]) was 1.7. For the same molecule, the Ratio (Cynomolgus monkey [31]) was 2, the Drug uptake (Cynomolgus monkey [32]) was 7.14 and the Ratio (Cynomolgus monkey [33]) was 1.8. The Ratio (Cynomolgus monkey [34]) was 1.2.
